{"data": "Experimental data gathered from unrelated publications", "observed": "cell growth or viability"}
{"Structure (SMILES)": "COc1cc(C(=O)c2nc(-c3ccnc4[nH]ccc34)c[nH]2)cc(OC)c1OC", "cell line": "M14", "test": "MTS", "setting": "72 h", "IC50": "15.8 nM"}
{"Structure (SMILES)": "COc1cccc2c1C(=O)c1c(O)c3c(c(O)c1C2=O)C[C@@](O)(C(=O)CO)C[C@@H]3O[C@H]1C[C@H](N)[C@H](O)[C@H](C)O1", "cell line": "SK-BR-3", "test": "MTT", "setting": "24 h", "IC50": "54.4 µg/mL"}
{"Structure (SMILES)": "COc1cc(C(=O)c2nc(-c3cccc4[nH]ccc34)c(C)[nH]2)cc(OC)c1OC", "cell line": "M14", "test": "MTS", "setting": "72 h", "IC50": "17.2 nM"}
{"Structure (SMILES)": "C/C(=N/NC(=O)c1cn(-c2ccccc2)nc1-c1ccc(C)cc1)c1c(O)cc(C)oc1=O", "cell line": "Vero", "test": "MTT", "setting": "48 h", "IC50": "216000 nM"}
{"Structure (SMILES)": "Cc1noc2c1-c1ccc(-c3cnn(C)c3)cc1C(c1ccc(Cl)cc1)=N[C@H]2CC(N)=O", "cell line": "MP41", "test": "ATP luminescence", "setting": "72 h", "IC50": "376 nM"}
{"Structure (SMILES)": "C[C@H]1COCCN1c1nc(N2CCOC[C@@H]2C)c2ccc(-c3cccc(C(=O)NCCOCCOCCOCCONC(=O)c4ccc(F)c(F)c4Nc4ccc(I)cc4F)c3)nc2n1", "cell line": "D54", "test": "WST-1", "setting": "72 h", "IC50": "22800 nM"}
{"Structure (SMILES)": "O=C(NO)c1ccc(Cn2cnc3c(Nc4ccc(F)c(Cl)c4)ncnc32)cc1", "cell line": "U-266", "test": "MTT", "setting": "72 h", "IC50": "1460 nM"}
{"Structure (SMILES)": "CCCNC(=S)N/N=C/c1cccc2cc3ccccc3nc12", "cell line": "SK-BR-3", "test": "MTT", "setting": "48 h", "IC50": "> 50000 nM"}
{"Structure (SMILES)": "O=C(NO)c1ccc(Cn2cnc3c(Nc4ccc(Cl)cc4)ncnc32)cc1", "cell line": "U-266", "test": "MTT", "setting": "72 h", "IC50": "630 nM"}
{"Structure (SMILES)": "COc1cc(C(=O)c2nc(-c3cccc4[nH]ccc34)cs2)cc(OC)c1OC", "cell line": "M14", "test": "MTS", "setting": "72 h", "IC50": "4.5 nM"}
{"Structure (SMILES)": "FC(F)(F)c1cc(OCc2cc(-c3ccccn3)no2)c2ccccc2n1", "cell line": "HL-60", "test": "MTS", "setting": "72 h", "IC50": "> 100000 nM"}
{"Structure (SMILES)": "COc1cccc(NC(=S)N/N=C/c2cccc3cc4ccccc4nc23)c1", "cell line": "SK-BR-3", "test": "MTT", "setting": "48 h", "IC50": "> 50000 nM"}
{"Structure (SMILES)": "C[C@H]1[C@H](C)CC[C@]2(C)CC[C@]3(C)C(=CC(=O)[C@@H]4[C@@]5(C)CC[C@@H](O)[C@](C)(C(=O)NCc6cn(-c7ccccc7)nn6)[C@@H]5CC[C@]43C)[C@H]12", "cell line": "HDF", "test": "MTT", "setting": "24 h", "IC50": "181000 nM"}
{"Structure (SMILES)": "O=c1cc(OCc2cc(-c3ccccn3)no2)c2ccccc2o1", "cell line": "HL-60", "test": "MTS", "setting": "72 h", "IC50": "> 100000 nM"}
{"Structure (SMILES)": "CC(=O)O[C@@]12CO[C@@H]1C[C@H](O)[C@@]1(C)C(=O)[C@H](O)C3=C(C)[C@@H](OC(=O)[C@H](O)[C@@H](NC(=O)OC(C)(C)C)c4ccccc4)C[C@@](O)([C@@H](OC(=O)c4ccccc4)[C@H]21)C3(C)C", "cell line": "SK-BR-3", "test": "MTT", "setting": "24 h", "IC50": "> 50 µg/mL"}
{"Structure (SMILES)": "COc1ccc(N(C)c2nc(C)nc3ccccc23)cc1OCCCC(=O)NO", "cell line": "MP41", "test": "ATP luminescence", "setting": "72 h", "IC50": "84.4 nM"}
{"Structure (SMILES)": "COc1cc(C(=O)c2nc(-c3ccsc3)c[nH]2)cc(OC)c1OC", "cell line": "M14", "test": "MTS", "setting": "72 h", "IC50": "48.5 nM"}
{"Structure (SMILES)": "CC(C)C[C@H](NC(=O)[C@H](Cc1ccccc1)NC(=O)c1cnccn1)B(O)O", "cell line": "MP41", "test": "ATP luminescence", "setting": "72 h", "IC50": "4.34 nM"}
{"Structure (SMILES)": "C[C@H]1[C@H](C)CC[C@]2(C)CC[C@]3(C)C(=CC(=O)[C@@H]4[C@@]5(C)CC[C@@H](O)[C@](C)(C(=O)NCc6cn(-c7ccc(Cl)cc7)nn6)[C@@H]5CC[C@]43C)[C@H]12", "cell line": "HDF", "test": "MTT", "setting": "24 h", "IC50": "191000 nM"}
{"Structure (SMILES)": "CO[C@H]1[C@H](O[C@H]([C@H]2O[C@@H](n3ccc(=O)[nH]c3=O)[C@H](O)[C@@H]2O)[C@H](NCCCNC(=O)[C@@H](NC(=O)[C@@H](NC(=O)N[C@H](C(=O)O)C(C)C)[C@@H]2CCN=C(N)N2)[C@@H](O)C(C)C)C(=O)O)O[C@H](CN)[C@H]1O", "cell line": "SK-BR-3", "test": "WST-1", "IC50": "> 35000 nM"}
{"Structure (SMILES)": "FC(F)(F)c1ccc(-c2cc(COc3cc(C(F)(F)F)nc4ccccc34)on2)cc1", "cell line": "HL-60", "test": "MTS", "setting": "72 h", "IC50": "> 100000 nM"}
{"Structure (SMILES)": "C/C(=N/NC(=O)c1cn(-c2ccccc2)nc1-c1ccc(Br)cc1)c1c(O)cc(C)oc1=O", "cell line": "Vero", "test": "MTT", "setting": "48 h", "IC50": "192000 nM"}
{"Structure (SMILES)": "COc1cc(C(=O)c2nc(-c3cccc4cc[nH]c34)c[nH]2)cc(OC)c1OC", "cell line": "M14", "test": "MTS", "setting": "72 h", "IC50": "27.3 nM"}
{"Structure (SMILES)": "Nc1ccccc1NC(=O)c1ccc(Cn2cnc3c(Nc4ccc(Cl)cc4)ncnc32)cc1", "cell line": "HL-60", "test": "MTT", "setting": "72 h", "IC50": "1110 nM"}
{"Structure (SMILES)": "COc1cc(C(=O)c2nc(-c3cccc4c3CCN4)c[nH]2)cc(OC)c1OC", "cell line": "M14", "test": "MTS", "setting": "72 h", "IC50": "43.4 nM"}
{"Structure (SMILES)": "c1ccc(Oc2ccc(Nc3c4c(nc5ccccc35)CCC4)cc2)cc1", "cell line": "RAW264.7", "test": "resazurin", "setting": "72 h", "IC50": "40800 nM"}
{"Structure (SMILES)": "C[C@H]1[C@H](C)CC[C@]2(C)CC[C@]3(C)C(=CC(=O)[C@@H]4[C@@]5(C)CC[C@@H](O)[C@](C)(C(=O)NCc6cn(-c7ccccc7C(F)(F)F)nn6)[C@@H]5CC[C@]43C)[C@H]12", "cell line": "HDF", "test": "MTT", "setting": "24 h", "IC50": "103000 nM"}
{"Structure (SMILES)": "N#Cc1ccc(-c2cc(CNc3cccc4cccnc34)on2)cc1", "cell line": "HL-60", "test": "MTS", "setting": "72 h", "IC50": "16500 nM"}
{"Structure (SMILES)": "COc1ccc(Nc2ncnc3c2ncn3Cc2ccc(C(=O)Nc3ccccc3N)cc2)cc1", "cell line": "U-266", "test": "MTT", "setting": "72 h", "IC50": "4210 nM"}
{"Structure (SMILES)": "COc1cc([C@@H]2c3cc4c(cc3[C@H](O)[C@H]3COC(=O)[C@H]23)OCO4)cc(OC)c1OC", "cell line": "MP41", "test": "ATP luminescence", "setting": "72 h", "IC50": "6.49 nM"}
{"Structure (SMILES)": "COc1ccc(Nc2ncnc3c2ncn3Cc2ccc(C(=O)NO)cc2)cc1", "cell line": "U-266", "test": "MTT", "setting": "72 h", "IC50": "1110 nM"}
{"Structure (SMILES)": "COc1ccc(-c2nc(N3CCOCC3)c3sc(CN(C)c4ncc(C(=O)NO)cn4)cc3n2)cn1", "cell line": "MP41", "test": "ATP luminescence", "setting": "72 h", "IC50": "5.96 nM"}
{"Structure (SMILES)": "COc1ccccc1-n1cc(CNC(=O)[C@@]2(C)[C@H](O)CC[C@@]3(C)[C@H]2CC[C@]2(C)[C@@H]3C(=O)C[C@@H]3[C@@H]4[C@@H](C)[C@H](C)CC[C@]4(C)CC[C@]32C)nn1", "cell line": "HDF", "test": "MTT", "setting": "24 h", "IC50": "105000 nM"}
{"Structure (SMILES)": "CNC(=S)N/N=C/c1cccc2cc3ccccc3nc12", "cell line": "SK-BR-3", "test": "MTT", "setting": "48 h", "IC50": "41800 nM"}
{"Structure (SMILES)": "COc1cc(C(=O)c2nc(-c3ccc4cc[nH]c4c3)c[nH]2)cc(OC)c1OC", "cell line": "M14", "test": "MTS", "setting": "72 h", "IC50": "14.3 nM"}
{"Structure (SMILES)": "CC(C)CNC(=S)N/N=C/c1cccc2cc3ccccc3nc12", "cell line": "SK-BR-3", "test": "MTT", "setting": "48 h", "IC50": "> 50000 nM"}
{"Structure (SMILES)": "O=c1cc(OCc2cc(-c3ccc(Cl)cc3Cl)no2)c2ccccc2o1", "cell line": "HL-60", "test": "MTS", "setting": "72 h", "IC50": "> 100000 nM"}
{"Structure (SMILES)": "C[C@H]1[C@H](C)CC[C@]2(C)CC[C@]3(C)C(=CC(=O)[C@@H]4[C@@]5(C)CC[C@@H](O)[C@](C)(C(=O)NCc6cn(-c7ccc(Br)cc7)nn6)[C@@H]5CC[C@]43C)[C@H]12", "cell line": "HDF", "test": "MTT", "setting": "24 h", "IC50": "117000 nM"}
{"Structure (SMILES)": "O=[N+]([O-])c1ccc(Sc2cccc[n+]2[O-])c2nonc12", "cell line": "MP41", "test": "ATP luminescence", "setting": "72 h", "IC50": "2590 nM"}
